Laboratory results: ChEMBL document CHEMBL1138746, “Indolebutylamines as selective 5-HT(1A) agonists” (J Med Chem, 2004)

Key:
D(2) dopamine receptor = D(2) dopamine receptor (Rattus norvegicus, UniProt P61169); assay: Displacement of [3H]spiperone from dopamine D2 receptor of rat striatal membranes; assay type: cell membranes, Membrane
Summary of the method: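 Rat striatal membranes (0.3–1.0 mg protein/mL) were incubated with 0.1 nM [3H]spiperone in Tris-HCl buffer (pH 7.1) containing 120 mmol/L NaCl, 5 mmol/L KCl, 1 mmol/L CaCl2, 1 mmol/L MgCl2 and 0.1% ascorbic acid, at 37 °C for 15 min. Bound ligand was separated by filtration with three ice-cold washes. Nonspecific binding was defined with 1 mmol/L (+)-butaclamol. IC50 (50% inhibition of binding) came from 5–10 concentrations, each in triplicate.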

[1] = target: T1, 5-hydroxytryptamine receptor 1A (Rattus norvegicus, UniProt P19327); assay: Inhibition of 8-OH DPAT bindign to rat hydroxytryptamine 1A receptor in hippocampal membranes
T1 sequence (P19327 whole entry): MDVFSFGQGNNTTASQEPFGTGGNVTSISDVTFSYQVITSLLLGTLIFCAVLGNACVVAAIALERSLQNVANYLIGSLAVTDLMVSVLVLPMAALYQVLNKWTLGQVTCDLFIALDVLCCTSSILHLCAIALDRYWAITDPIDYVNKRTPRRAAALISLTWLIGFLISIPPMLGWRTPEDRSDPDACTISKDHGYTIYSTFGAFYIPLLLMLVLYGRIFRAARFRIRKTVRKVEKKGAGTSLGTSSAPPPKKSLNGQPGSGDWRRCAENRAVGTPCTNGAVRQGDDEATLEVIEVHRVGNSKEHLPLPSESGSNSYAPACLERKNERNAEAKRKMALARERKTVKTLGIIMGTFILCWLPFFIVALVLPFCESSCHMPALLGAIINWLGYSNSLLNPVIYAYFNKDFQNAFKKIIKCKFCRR

Chain of D(2) dopamine receptor (P61169 whole entry): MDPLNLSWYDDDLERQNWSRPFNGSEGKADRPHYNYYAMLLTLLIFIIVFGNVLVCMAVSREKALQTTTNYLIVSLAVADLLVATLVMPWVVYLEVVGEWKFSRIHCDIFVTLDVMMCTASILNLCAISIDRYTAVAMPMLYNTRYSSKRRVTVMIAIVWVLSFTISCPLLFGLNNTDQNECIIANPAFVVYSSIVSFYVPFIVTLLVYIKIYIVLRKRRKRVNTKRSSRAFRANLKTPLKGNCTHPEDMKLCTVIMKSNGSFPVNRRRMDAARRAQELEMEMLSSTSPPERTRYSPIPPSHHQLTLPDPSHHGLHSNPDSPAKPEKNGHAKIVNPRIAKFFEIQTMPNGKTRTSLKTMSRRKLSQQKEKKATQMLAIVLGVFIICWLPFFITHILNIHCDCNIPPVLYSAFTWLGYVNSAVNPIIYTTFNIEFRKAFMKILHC

COc1ccc2[nH]cc(CCCCN3CCN(c4ccc(O)cc4)CC3)c2c1
IC50 (D(2) dopamine receptor): 53 nM | IC50 [1]: 2 nM

CCOc1ccc2[nH]cc(CCCCN3CCN(c4ccc(OC)cc4)CC3)c2c1
IC50 (D(2) dopamine receptor): 300 nM | IC50 [1]: 2 nM

COc1ccc2[nH]cc(CCCCN3CCN(c4ccccc4)CC3)c2c1
IC50 (D(2) dopamine receptor): 32 nM | IC50 [1]: 20 nM

N#Cc1ccccc1N1CCN(CCCCc2c[nH]c3ccc(C(N)=O)cc23)CC1
IC50 (D(2) dopamine receptor): 6.2 nM | IC50 [1]: 0.2 nM

COc1ccc(N2CCN(CCCCc3c[nH]c4ccc(OCc5ccccc5)cc34)CC2)cc1
IC50 (D(2) dopamine receptor): > 100 nM | IC50 [1]: 34 nM

COc1ccc(C2=CCN(CCCCc3c[nH]c4ccc(OC)cc34)CC2)cc1
IC50 (D(2) dopamine receptor): > 100 nM | IC50 [1]: 0.6 nM

NC(=O)c1ccc2[nH]cc(CCCCN3CCN(c4ccccc4)CC3)c2c1
IC50 (D(2) dopamine receptor): 7 nM | IC50 [1]: 0.1 nM

COc1ccc(N2CCN(CCCCc3c[nH]c4ccc(OC(C)=O)cc34)CC2)cc1
IC50 (D(2) dopamine receptor): > 100 nM | IC50 [1]: 0.5 nM

Oc1ccc2[nH]cc(CCCCN3CC=C(c4ccccc4)CC3)c2c1 [ROXINDOLE]
IC50 (D(2) dopamine receptor): 5.6 nM | IC50 [1]: 0.8 nM

NC(=O)c1ccc2[nH]cc(CCCCN3CCN(c4ccc5c(c4)OCCO5)CC3)c2c1
IC50 (D(2) dopamine receptor): 40 nM | IC50 [1]: 0.2 nM

COc1ccc2[nH]cc(CCCCN3CCN(c4ccc(OC(=O)C(C)(C)C)cc4)CC3)c2c1
IC50 [1]: 24 nM

O=C(O)c1ccc2[nH]cc(CCCCN3CCN(c4ccccc4)CC3)c2c1
IC50 (D(2) dopamine receptor): > 100 nM | IC50 [1]: 40 nM

O=C(O)c1ccc2[nH]cc(CCCCN3CCC(c4ccccc4)CC3)c2c1
IC50 (D(2) dopamine receptor): 1000 nM | IC50 [1]: 100 nM

COc1ccc2[nH]cc(CCCCN3CCN(c4ccc(OCc5ccccc5)cc4)CC3)c2c1
IC50 (D(2) dopamine receptor): 220 nM | IC50 [1]: 30 nM

COC(=O)c1ccc2[nH]cc(CCCCN3CCN(c4ccc(OC)cc4)CC3)c2c1
IC50 (D(2) dopamine receptor): > 100 nM | IC50 [1]: 8 nM

COCCOc1ccc(N2CCN(CCCCc3c[nH]c4ccc(OC)cc34)CC2)cc1
IC50 [1]: 2 nM

COC(=O)c1ccc2[nH]cc(CCCCN3CCN(c4ccccc4)CC3)c2c1
IC50 (D(2) dopamine receptor): 31 nM | IC50 [1]: 40 nM

COc1ccc2[nH]cc(CCCCN3CCN(c4ccc(OC)c(OC)c4)CC3)c2c1
IC50 (D(2) dopamine receptor): 100 nM | IC50 [1]: 10 nM

CC(=O)Nc1ccc(N2CCN(CCCCc3c[nH]c4ccc(C(N)=O)cc34)CC2)cc1
IC50 (D(2) dopamine receptor): > 100 nM | IC50 [1]: 0.1 nM

COc1ccc2[nH]cc(CCCCN3CCN(c4ccc5c(c4)CCCO5)CC3)c2c1
IC50 (D(2) dopamine receptor): > 100 nM | IC50 [1]: 2 nM

N#Cc1c(F)cccc1N1CCN(CCCCc2c[nH]c3ccc(C(N)=O)cc23)CC1
IC50 (D(2) dopamine receptor): 5 nM | IC50 [1]: 0.01 nM

COc1ccc2[nH]cc(CCCCN3CC=C(c4ccccc4)CC3)c2c1
IC50 [1]: 20 nM

COc1ccc2[nH]cc(CCCCN3CCN(c4ccc(O[Si](C)(C)C(C)(C)C)cc4)CC3)c2c1
IC50 [1]: 70 nM

COc1ccc(N2CCN(CCCCc3c[nH]c4ccc(C(N)=O)cc34)CC2)c(OC)c1
IC50 (D(2) dopamine receptor): 100 nM | IC50 [1]: 0.07 nM

COc1ccc2[nH]cc(CCCCN3CCN(c4cc(C)c(OC)c(C)c4)CC3)c2c1
IC50 (D(2) dopamine receptor): > 100 nM | IC50 [1]: 60 nM

COc1c(Cl)cc(N2CCN(CCCCc3c[nH]c4ccc(C(N)=O)cc34)CC2)cc1Cl
IC50 (D(2) dopamine receptor): > 100 nM | IC50 [1]: 0.7 nM

COc1ccc2[nH]cc(CCCCN3CCN(c4cc(OC)c(OC)c(OC)c4)CC3)c2c1
IC50 (D(2) dopamine receptor): > 100 nM | IC50 [1]: 333 nM

NC(=O)c1ccc2[nH]cc(CCCCN3CCN(c4ccccc4C(N)=O)CC3)c2c1
IC50 (D(2) dopamine receptor): 97 nM | IC50 [1]: 0.3 nM

COc1ccc2[nH]cc(CCCCN3CCN(c4ccc5c(c4)OCCO5)CC3)c2c1
IC50 (D(2) dopamine receptor): 120 nM | IC50 [1]: 0.5 nM

COc1ccc(N2CCN(CCCCc3c[nH]c4ccc(OC5CCCC5)cc34)CC2)cc1
IC50 (D(2) dopamine receptor): > 100 nM | IC50 [1]: 90 nM

COc1ccc2[nH]cc(CCCCN3CCN(c4ccc(OC(C)=O)cc4)CC3)c2c1
IC50 (D(2) dopamine receptor): > 100 nM | IC50 [1]: 1 nM

COc1ccc2[nH]cc(CCCCN3CCN(c4ccc(NC(C)=O)cc4)CC3)c2c1
IC50 (D(2) dopamine receptor): > 100 nM | IC50 [1]: 3 nM

Oc1ccc2[nH]cc(CCCCN3CCN(c4ccccc4)CC3)c2c1
IC50 (D(2) dopamine receptor): 4.2 nM | IC50 [1]: 0.8 nM

COc1ccc2[nH]cc(CCCCN3CCN(c4ccc5c(c4)OCO5)CC3)c2c1
IC50 (D(2) dopamine receptor): 100 nM | IC50 [1]: 4 nM

COc1ccc2[nH]cc(CCCCN3CC=C(c4ccc(O)cc4)CC3)c2c1
IC50 (D(2) dopamine receptor): ~100 nM | IC50 [1]: 0.4 nM

COc1ccc2[nH]cc(CCCCN3CC=C(c4ccc5c(c4)OCO5)CC3)c2c1
IC50 (D(2) dopamine receptor): > 100 nM | IC50 [1]: 0.4 nM

CCOc1ccc(N2CCN(CCCCc3c[nH]c4ccc(OC)cc34)CC2)cc1
IC50 (D(2) dopamine receptor): > 100 nM | IC50 [1]: 0.8 nM

NC(=O)c1ccc2[nH]cc(CCCCN3CCC(c4ccccc4)CC3)c2c1
IC50 (D(2) dopamine receptor): 17 nM | IC50 [1]: 0.1 nM

CCOCCOCCOc1cccc(N2CCN(CCCCc3c[nH]c4ccc(C(N)=O)cc34)CC2)c1C#N
IC50 (D(2) dopamine receptor): 28 nM | IC50 [1]: 0.9 nM

NC(=O)c1ccc2[nH]cc(CCCCN3CCN(c4ccc(O)cc4)CC3)c2c1
IC50 (D(2) dopamine receptor): 156 nM | IC50 [1]: 0.2 nM

NC(=O)c1ccc2[nH]cc(CCCCN3CCN(c4ccc5c(c4)CCO5)CC3)c2c1
IC50 (D(2) dopamine receptor): > 100 nM | IC50 [1]: 0.5 nM

COC(=O)c1ccc2[nH]cc(CCCCN3CCC(c4ccccc4)CC3)c2c1
IC50 (D(2) dopamine receptor): 113 nM | IC50 [1]: 20 nM

CCCCCOc1ccc2[nH]cc(CCCCN3CCN(c4ccc(OC)cc4)CC3)c2c1
IC50 (D(2) dopamine receptor): > 100 nM | IC50 [1]: 200 nM

COc1ccc2[nH]cc(CCCCN3CCN(c4ccc5c(c4)CCO5)CC3)c2c1
IC50 (D(2) dopamine receptor): > 100 nM | IC50 [1]: 0.4 nM

Oc1ccc2[nH]cc(CCCCN3CCC(c4ccccc4)CC3)c2c1
IC50 (D(2) dopamine receptor): 80 nM | IC50 [1]: 1 nM

COc1ccccc1N1CCN(CCCCc2c[nH]c3ccc(C(N)=O)cc23)CC1
IC50 (D(2) dopamine receptor): 1.2 nM | IC50 [1]: 0.1 nM
